Assays:
Bacillus subtilis = test: Growth inhibition of Bacillus subtilis 168 at 0.2 mM measured every 10 mins over 16 hrs relative to control; assay type: functional; settings: subsp. subtilis str. 168, read-out: GI
Summary of the method: (§1)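 Cultures grown with compound at 0.2 mM; growth expressed as a percentage of the untreated positive control (growth without inhibitor, taken as 100%). B. subtilis (Gram-positive) and E. coli (Gram-negative) assayed in parallel.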

Escherichia coli = test: Growth inhibition of Escherichia coli DH5[alpha] at 0.2 mM measured every 10 mins over 16 hrs relative to control; assay type: functional; settings: read-out: GI; summary of the method: as §1
[1] = test system: Bacillus subtilis subsp. subtilis str. 168; test: Inhibition of Bacillus subtilis 168 RNA polymerase subunit beta' CH region interaction with full length sigmaA at 15 uM by ELISA relative to control
Summary of the method: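 ELISA measuring binding of B. subtilis σA to the β'-CH region of core RNAP with compound at 15 μM. Signal expressed as a percentage of the positive control (σA–β'-CH interaction without inhibitor, set at 100%).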

Compound	inhibition of growth at 200 µM (Bacillus subtilis) [%]	inhibition of growth at 200 µM (Escherichia coli) [%]	inhibition [1] [%]
COC(=O)c1cc2c(OC)cc(OC)c(C=C3C(=O)NC(=O)NC3=O)c2[nH]1	89	20	28
C=CCN1C(=O)/C(=C/c2c(OC)cc(OC)c3cc(C(=O)OC)[nH]c23)SC1=S	22	79	46
COc1cc(OC)c2cc(C(=O)O)[nH]c2c1C=C1C(=O)NC(=S)NC1=O	0	0	71
COc1cc(OC)c2cc(C(=O)O)[nH]c2c1C=C1C(=O)NC(=O)NC1=O	0	0	28
COc1cc(OC)c2c(-c3ccccc3)c[nH]c2c1/C=C1\SC(=S)NC1=O	44	45	17
COc1cc(OC)c2c(-c3ccc(Cl)cc3)c[nH]c2c1C=C1C(=O)NC(=O)NC1=O	41	30	15
COc1cc(OC)c2c(-c3ccc(Cl)cc3)c[nH]c2c1/C=C1\SC(=S)NC1=O	0	15	21
COC(=O)c1cc2c(OC)cc(OC)c(C=C3C(=O)NC(=S)NC3=O)c2[nH]1	91	57	17
COC(=O)c1cc2c(OC)cc(OC)c(/C=C3\SC(=S)NC3=O)c2[nH]1	45	28	3
COc1cc(OC)c2c(-c3ccc(Cl)cc3)c[nH]c2c1C=C1C(=O)NC(=S)NC1=O	0	24	14
COc1cc(OC)c2c(-c3ccccc3)c[nH]c2c1C=C1C(=O)NC(=S)NC1=O	0	0	14
C=CCN1C(=O)/C(=C/c2c(OC)cc(OC)c3c(-c4ccccc4)c[nH]c23)SC1=S	44	66	0
C=CCN1C(=O)/C(=C/c2c(OC)cc(OC)c3cc(C(=O)O)[nH]c23)SC1=S	21	30	74
C=CCN1C(=O)/C(=C/c2c(OC)cc(OC)c3c(-c4ccc(Cl)cc4)c[nH]c23)SC1=S	8	14	34
COc1cc(OC)c2cc(C(=O)O)[nH]c2c1/C=C1\SC(=S)NC1=O	0	26	36
COc1cc(OC)c2c(-c3ccccc3)c[nH]c2c1C=C1C(=O)NC(=O)NC1=O	83	0	45
C=CCN1C(=O)/C(=C/c2c(OC)cc(OC)c3cc(C(=O)OCc4ccccc4)[nH]c23)SC1=S	6	28	63

— ChEMBL document CHEMBL4043208, “Small molecule inhibitors of bacterial transcription complex formation” (2017)
